The record followed here is ChEMBL document CHEMBL1158361, “Discovering novel quercetin-3-O-amino acid-esters as a new class of Src tyrosine kinase inhibitors” (Eur J Med Chem, 2009).

Test [1] has as its target T1, Proto-oncogene tyrosine-protein kinase Src (Homo sapiens, UniProt P12931). The test can be described thus: Inhibition of Src at 10 uM. Put shortly:
(§1)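 Wells were precoated with 20 μg/mL poly(Glu,Tyr)4:1 substrate, then given an 8 μM ATP solution (added concentration) and compound. Purified EGFR or Src in kinase buffer ran for 60 min at 37 °C, in triplicate, with 0.1% DMSO as negative control. Phosphotyrosine was detected with PY99, HRP anti-mouse IgG and o-phenylenediamine/H2O2 at A490. Inhibition % = [1 − A490/A490 control] × 100, and IC50 was taken from inhibition curves.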

The target in test [2] is Epidermal growth factor receptor (Homo sapiens) (UniProt P00533). In words: Inhibition of EGFR at 10 uM. Put shortly: as §1
Sequence of Epidermal growth factor receptor (Homo sapiens) (P00533 whole entry): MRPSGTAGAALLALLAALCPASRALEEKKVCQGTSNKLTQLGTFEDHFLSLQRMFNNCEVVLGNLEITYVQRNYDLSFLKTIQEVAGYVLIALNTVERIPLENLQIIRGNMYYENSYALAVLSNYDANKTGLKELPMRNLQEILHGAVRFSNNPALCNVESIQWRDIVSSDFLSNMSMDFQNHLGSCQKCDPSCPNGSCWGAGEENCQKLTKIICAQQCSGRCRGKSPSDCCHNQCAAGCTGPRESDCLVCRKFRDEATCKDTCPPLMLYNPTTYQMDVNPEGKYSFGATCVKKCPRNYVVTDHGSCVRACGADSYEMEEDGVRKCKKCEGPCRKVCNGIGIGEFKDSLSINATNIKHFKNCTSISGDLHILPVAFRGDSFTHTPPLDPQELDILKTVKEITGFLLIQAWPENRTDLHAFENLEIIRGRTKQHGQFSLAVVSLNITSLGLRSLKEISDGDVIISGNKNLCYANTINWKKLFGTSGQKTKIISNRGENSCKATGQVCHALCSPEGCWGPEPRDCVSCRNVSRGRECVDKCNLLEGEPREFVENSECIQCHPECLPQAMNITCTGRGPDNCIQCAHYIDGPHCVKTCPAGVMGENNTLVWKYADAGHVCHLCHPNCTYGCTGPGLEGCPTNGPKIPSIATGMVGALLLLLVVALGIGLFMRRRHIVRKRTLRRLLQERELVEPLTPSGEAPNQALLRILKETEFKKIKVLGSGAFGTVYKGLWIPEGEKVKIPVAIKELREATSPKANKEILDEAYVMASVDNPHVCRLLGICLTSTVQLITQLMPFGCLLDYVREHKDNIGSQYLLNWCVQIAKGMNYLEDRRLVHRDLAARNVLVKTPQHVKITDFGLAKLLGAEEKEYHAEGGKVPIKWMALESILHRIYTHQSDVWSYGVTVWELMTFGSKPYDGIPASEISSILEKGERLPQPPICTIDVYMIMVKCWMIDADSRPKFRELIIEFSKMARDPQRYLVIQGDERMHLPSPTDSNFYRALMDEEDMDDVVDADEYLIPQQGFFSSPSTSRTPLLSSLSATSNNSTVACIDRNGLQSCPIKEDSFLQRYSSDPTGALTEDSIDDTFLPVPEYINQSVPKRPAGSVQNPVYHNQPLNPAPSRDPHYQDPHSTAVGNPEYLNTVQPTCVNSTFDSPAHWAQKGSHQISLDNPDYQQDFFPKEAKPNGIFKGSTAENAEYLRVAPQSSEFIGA
The target in test [3] is T1, Proto-oncogene tyrosine-protein kinase Src. The test can be described thus: Inhibition of Src. Put shortly: as §1

Structures are written as SMILES.

T1 sequence (P12931 2-536 limits assumed): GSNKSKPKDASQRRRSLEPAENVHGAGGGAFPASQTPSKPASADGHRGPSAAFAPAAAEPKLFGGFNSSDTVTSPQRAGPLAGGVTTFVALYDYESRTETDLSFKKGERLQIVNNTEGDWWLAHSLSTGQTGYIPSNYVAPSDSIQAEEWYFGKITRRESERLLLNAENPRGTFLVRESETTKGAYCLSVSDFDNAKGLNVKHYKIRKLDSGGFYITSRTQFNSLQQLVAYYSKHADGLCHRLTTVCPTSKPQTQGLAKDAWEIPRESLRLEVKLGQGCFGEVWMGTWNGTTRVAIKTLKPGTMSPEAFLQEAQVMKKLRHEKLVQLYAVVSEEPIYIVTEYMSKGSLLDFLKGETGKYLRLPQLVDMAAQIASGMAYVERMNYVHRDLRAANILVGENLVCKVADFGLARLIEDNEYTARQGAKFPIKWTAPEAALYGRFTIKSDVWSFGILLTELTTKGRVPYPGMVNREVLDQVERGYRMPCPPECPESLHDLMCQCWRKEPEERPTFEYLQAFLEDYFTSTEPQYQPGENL

For orientation: inhibition means the change of the read-out against control, counted positive when it falls. Read a low inhibition as a weak effect. By IC50 is commonly meant the point on the concentration scale where inhibition reaches its midpoint. For `CC(=O)N[C@@H](Cc1ccccc1)C(=O)Oc1c(-c2ccc(O)c(O)c2)oc2cc(O)cc(O)c2c1=O`, the inhibition in test [1] came out at 60.5%; in test [2], 20.9%. The IC50 in test [3] amounted to 5.9 µM.
With `CC(=O)N[C@@H](CC(C)C)C(=O)Oc1c(-c2ccc(O)c(O)c2)oc2cc(O)cc(O)c2c1=O`, the inhibition is 39% in test [1] and 25.9% in test [2].
On to `CC(C)(C)OC(=O)NCC(=O)Oc1c(-c2ccc(O)c(O)c2)oc2cc(O)cc(O)c2c1=O`, for which the figures for the inhibition in test [1] and in test [2] were 76.2% and 43.2%, respectively. The same compound showed an IC50 in test [3] of 3.3 µM.
On to `CC(C)(C)n1nc(-c2ccc(Cl)cc2)c2c(N)ncnc21`, for which the inhibition in test [1] came out at 99%.
`CC(C)C[C@H](NC(=O)OC(C)(C)C)C(=O)Oc1c(-c2ccc(O)c(O)c2)oc2cc(O)cc(O)c2c1=O`: the inhibition in test [1] was determined as 55.4%; in test [2], 30.4%. Besides, 4.2 µM corresponded to half-maximal inhibition in test [3] (IC50).
`CC(C)(C)OC(=O)N1CCC[C@H]1C(=O)Oc1c(-c2ccc(O)c(O)c2)oc2cc(O)cc(O)c2c1=O`: the inhibition in test [1] came to 27.7%; in test [2], 19.3%.
In the case of `CC(C)[C@H](NC(=O)OC(C)(C)C)C(=O)Oc1c(-c2ccc(O)c(O)c2)oc2cc(O)cc(O)c2c1=O`, the inhibition in test [1] is 52.5%; in test [2], 21%. The same compound showed a concentration for half-maximal inhibition (IC50) in test [3] of 7.4 µM.
As to `C[C@H](O)[C@@H](NC(=O)OC(C)(C)C)C(=O)Oc1c(-c2ccc(O)c(O)c2)oc2cc(O)cc(O)c2c1=O`, the inhibition in test [1] came to 71%; in test [2] it was 34.6%. In test [3], this compound showed a half-maximal inhibitory concentration (IC50) of 4.9 µM.
For the compound `CC(C)(C)OC(=O)N[C@@H](Cc1ccccc1)C(=O)Oc1c(-c2ccc(O)c(O)c2)oc2cc(O)cc(O)c2c1=O`, the inhibition in test [1] was 40.9%; in test [2], 35.9%.
The corresponding values for `CC(C)[C@@H](NC(=O)OC(C)(C)C)C(=O)Oc1c(-c2ccc(O)c(O)c2)oc2cc(O)cc(O)c2c1=O` are 40.7% and 22.3%.
Regarding `COc1cc2ncnc(Nc3ccc(OCc4ccccc4)cc3)c2cc1OC`, the inhibition in test [2] came out at 97.2%.
On to `CC(C)(C)OC(=O)N[C@@H](Cc1c[nH]c2ccccc12)C(=O)Oc1c(-c2ccc(O)c(O)c2)oc2cc(O)cc(O)c2c1=O`, for which the inhibition in test [1] came to 44.4%; in test [2], 15.6%.
Take `CC(C)(C)OC(=O)N[C@@H](CC(N)=O)C(=O)Oc1c(-c2ccc(O)c(O)c2)oc2cc(O)cc(O)c2c1=O`: the inhibition stood at 50.8% in test [1] and 23.8% in test [2]. This compound also yielded an IC50 in test [3] of 9.9 µM.
With `CC(=O)N1CCC[C@H]1C(=O)Oc1c(-c2ccc(O)c(O)c2)oc2cc(O)cc(O)c2c1=O`, the inhibition stood at 24.3% in test [1] and 21% in test [2].
As for `O=c1c(O)c(-c2ccc(O)c(O)c2)oc2cc(O)cc(O)c12` [QUERCETIN], the IC50 in test [3] stood at 15 µM.
Regarding `C[C@@H](O)[C@H](NC(=O)OC(C)(C)C)C(=O)Oc1c(-c2ccc(O)c(O)c2)oc2cc(O)cc(O)c2c1=O`, the inhibition in test [1] turned out to be 76.1%; in test [2] it was 36.8%. The same compound returned a 50% inhibitory concentration (IC50) in test [3] of 3.5 µM.
Consider `CC(C)C[C@@H](NC(=O)OC(C)(C)C)C(=O)Oc1c(-c2ccc(O)c(O)c2)oc2cc(O)cc(O)c2c1=O`, for which the inhibition in test [1] is 44.5%; in test [2], 29.2%.
As for `C[C@H](NC(=O)OC(C)(C)C)C(=O)Oc1c(-c2ccc(O)c(O)c2)oc2cc(O)cc(O)c2c1=O`, the inhibition in test [1] was 51.4%; in test [2], 35.9%. Besides, the IC50 in test [3] was 6.5 µM.
